Records with an inconclusive call do not appear.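 Rule for the calls, unless noted: active = viability at or below 27.92% in each of two runs, the all-compound median minus 4 SD; inconclusive = no clear call, values can overlap the other calls; inactive = the rest.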
What was measured:
[1] = S. cerevisiae growth inhibition in permissive medium (OD615), pilot counter-assay for S. cerevisiae lifespan shortening project, permissive growth control (AID 705;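 active = growth inhibition above 25% in both replicates, a cutoff set 3 SD above the mean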); settings: OD615, 24 h, at 10 µM, hits give high values
How it was run: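 Material: engineered DeaD yeast; Compound: one dose 10 µM, DMSO 0.25% final; Detection: absorbance (optical density) at 615 nm; Buffer or medium: permissive raffinose/galactose medium; Timing: 24 h exposure, 30 °C.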

[2] = S. cerevisiae growth inhibition in restrictive medium, OD615, pilot screen, restrictive growth control, yeast lifespan reduction project (AID 706;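 active = growth inhibition above a set limit, 3 SD over mean compound inhibition, in both replicates, cut at about 43% in these data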;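 note: modified DeaD lifespan yeast strain shifted to restrictive glucose medium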); settings: OD615, 48 h, at 10 µM, hits give high values
How it was run: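 Buffer or medium: restrictive glucose medium (CSMM-D); test system: modified S. cerevisiae; doses: single dose of 10 µM compound final, 0.25% DMSO; schedule: 48 h compound exposure at 30 °C; detection: absorbance (optical density) measured at 615 nm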

[3] = doxorubicin toxicity protection in MRP-1 cells – H69AR cells, CellTiter-Glo, duplicate, MRP-1 activator project, pilot screen (AID 807;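 active = viability increase at or above a cutoff of the median across tested compounds plus 3 SD, cut at about 8.5% in these data, passing the limit was not always enough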;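 note: compound pretreatment 18-22 h then 72 h combined with doxorubicin; 0% = doxorubicin alone and 100% = vehicle without doxorubicin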); settings: H69AR viability with doxorubicin, CellTiter-Glo luminescence; at 10 µM; hits give high values
[4] = viability of PTEN-null HCT116 cells – cell-based, HCT116 clonal line, CellTiter-Glo, pilot screen (AID 824); settings: HCT116 PTEN-deleted viability, 60 h, at 10 µM, hits give low values;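 note: 0% = 20 µM Hyamine control and 100% = vehicle cell control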
[5] = RAM pathway blockade in budding yeast – dse1pr::URA3 reporter, 5-FOA selection, pilot screen (AID 869;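 active = inhibition over a set limit, the all-compound mean plus 3 SD, in both replicate runs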;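 note: 0% = DMSO wells with no growth and 100% = 10 µM 1-NA-PP1 with full growth; RAM network block rescues cells from 5-FOA so hits raise OD615 growth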); settings: S. cerevisiae dse1pr::URA3 5-FOA growth, OD615, 2 d; at 10 µM; hits give high values; strain carries analog-sensitive mutant Cbk1 kinase
[6] = RAM signaling pathway blockade in yeast – S. cerevisiae, Pdr1DBD-CYC8 efflux-inhibited sensitized strain, primary screen (AID 1298;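 active = RAM network inhibition above 8.4% in each of two replicates, 3 SD over the compound average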;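 note: 0% = DMSO untreated cells without growth and 100% = 10 µM 1-NA-PP1 full growth; higher means more yeast growth rescued from 5-FOA killing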); settings: S. cerevisiae cbk1-as DSE1-URA3 strain, 5-FOA growth OD615, 2 d; at 50 µM; hits give high values

CCOC(=O)C1CCN(C(=O)c2oc3ccc(S(=O)(=O)N4CC(C)CC(C)C4)cc3c2C)CC1 (stereo not given)
inactive: growth inhibition [1] 1.57% | growth inhibition [2] -4.64% | viability increase [3] -6.15% | viability [4] 52.7% | inhibition [5] -1.02% | RAM network inhibition [6] 5.32%

CCCC(=O)c1cc(F)c(N2CCN(CCC#N)CC2)cc1C
inactive: growth inhibition [1] -9.06% | growth inhibition [2] -15.5% | viability increase [3] -0.66% | viability [4] 93.6% | inhibition [5] 2.97% | RAM network inhibition [6] 3.23%

CCOc1cc(C2NC(=O)NC(C)=C2C(=O)OC(C)CC)cc(Br)c1O (stereo not given)
inactive: growth inhibition [1] -4.09% | growth inhibition [2] -10.5% | viability increase [3] -1.01% | viability [4] 91.2% | inhibition [5] 2.17% | RAM network inhibition [6] 2.16%

Cc1c(C(=O)NCc2ccccn2)oc2ccc(S(=O)(=O)N3CCOCC3)cc12
inactive: growth inhibition [1] -0.375% | growth inhibition [2] -7.32% | viability increase [3] -3.28% | viability [4] 94.4% | inhibition [5] 1.13% | RAM network inhibition [6] 0.56%

CC(=O)N1CCN(S(=O)(=O)c2ccc(C)cc2)C1c1ccc(N(C)C)cc1 (stereo not given)
inactive: growth inhibition [1] 4.58% | growth inhibition [2] 1.53% | viability increase [3] -2.16% | viability [4] 97.1% | inhibition [5] 1.61% | RAM network inhibition [6] 4.14%

COC(=O)CCc1nc2ccccc2[nH]c1=O
inactive: growth inhibition [1] -6.03% | growth inhibition [2] -5.04% | viability increase [3] -0.31% | viability [4] 100% | inhibition [5] 1.4% | RAM network inhibition [6] 2.15%

Cc1c(C)[n+](=O)c(-c2ccc(F)cc2)c(C)n1[O-]
inactive: growth inhibition [1] -1.22% | growth inhibition [2] 3.79% | viability increase [3] -3.29% | viability [4] 98.3% | inhibition [5] 0.535% | RAM network inhibition [6] 4.01%

CN(CCNC(=O)c1cc2c(=O)n(C)c3ccccc3c2n1C)Cc1ccccc1
inactive: growth inhibition [1] -12% | growth inhibition [2] -7.87% | viability increase [3] -8.65% | viability [4] 41.1% | inhibition [5] 1.83% | RAM network inhibition [6] -0.47%

Cc1cc(NS(=O)(=O)c2ccccc2)cc(Cl)c1O
inactive: growth inhibition [1] -22.9% | growth inhibition [2] 2.72% | viability increase [3] -2.8% | viability [4] 86.2% | inhibition [5] 1.4% | RAM network inhibition [6] 2.58%

COc1ccc(S(=O)(=O)N2CCCCC2C(=O)O)cc1OC (stereo not given)
inactive: growth inhibition [1] -7% | growth inhibition [2] -10.8% | viability increase [3] -0.69% | viability [4] 101% | inhibition [5] 2.17% | RAM network inhibition [6] 5.22%

CCNc1nc(-c2ccc(Cl)cc2)cs1
inactive: growth inhibition [1] 1.33% | growth inhibition [2] 0.05% | viability increase [3] -1.74% | viability [4] 84.4% | inhibition [5] -0.24% | RAM network inhibition [6] -0.26%

CCOC(=O)C1CCN(C(=O)c2cn(C)c(=O)c3cc(OC)c(OC)cc23)CC1
inactive: growth inhibition [1] -3.38% | growth inhibition [2] -10.2% | viability increase [3] -4.21% | viability [4] 98% | inhibition [5] 1% | RAM network inhibition [6] 3.95%

CCOC(=O)N1CCN(C(=O)c2oc3ccc(S(=O)(=O)N4CC(C)CC(C)C4)cc3c2C)CC1 (stereo not given)
inactive: growth inhibition [1] -2.93% | growth inhibition [2] 2.18% | viability increase [3] -6.37% | viability [4] 42.5% | inhibition [5] 1.43% | RAM network inhibition [6] 4.64%

Cc1cccc(N(C)C(=O)CCS(=O)(=O)c2cccc3nonc23)c1
inactive: growth inhibition [1] -5.82% | growth inhibition [2] 0.54% | viability increase [3] -4.98% | viability [4] 96.3% | inhibition [5] 1.06% | RAM network inhibition [6] 5.74%

COc1cc(C(=O)NCc2ccc3c(c2)OCO3)ccc1OCc1c(C)noc1C
inactive: growth inhibition [1] 2.15% | growth inhibition [2] -2.32% | viability increase [3] -1.5% | viability [4] 95.1% | inhibition [5] 2.5% | RAM network inhibition [6] 3.79%

CN1CCN(C(=O)c2c(NC(=O)c3ccco3)sc3c2CCC(C(C)(C)C)C3)CC1 (stereo not given)
inactive: growth inhibition [1] -11.3% | growth inhibition [2] 1.13% | viability increase [3] -2.04% | viability [4] 79.9% | inhibition [5] -0.17% | RAM network inhibition [6] 0.15%

C=CCC1(O)C(=O)N2C(=C1C(=O)N1CCOCC1)c1ccccc1CC2(C)C (stereo not given)
inactive: growth inhibition [1] 5.07% | growth inhibition [2] -8.41% | viability increase [3] -2.47% | viability [4] 99.4% | inhibition [5] 0.41% | RAM network inhibition [6] 2.11%

Cc1ccc(S(=O)(=O)N(CC(=O)N2CCOCC2)C2CCCCC2)cc1
inactive: growth inhibition [1] -7.12% | growth inhibition [2] -1.69% | viability increase [3] -2.71% | viability [4] 103% | inhibition [5] 1.29% | RAM network inhibition [6] 1.99%

COc1ccc(S(=O)(=O)Nc2ccc(S(=O)(=O)N3CCOCC3)cc2)cc1
inactive: growth inhibition [1] -3.87% | growth inhibition [2] -1.83% | viability increase [3] -1.49% | viability [4] 101% | inhibition [5] 1.18% | RAM network inhibition [6] 2.87%

CCOC(=O)c1ccc(NC(=O)c2cccc(S(=O)(=O)N3CCOCC3)c2)cc1
inactive: growth inhibition [1] -9.14% | growth inhibition [2] -4.13% | viability increase [3] -0.35% | viability [4] 57.2% | inhibition [5] 2.96% | RAM network inhibition [6] 7.23%

COCCNC(=O)C1c2ccccc2C(=O)N(CCOC)C1c1ccc(F)cc1 (stereo not given)
inactive: growth inhibition [1] -6.02% | growth inhibition [2] 3.31% | viability increase [3] -2.15% | viability [4] 101% | inhibition [5] 1.29% | RAM network inhibition [6] 0.46%

CCOc1c(Br)cc(C(N)=O)cc1OC
inactive: growth inhibition [1] 5.05% | growth inhibition [2] -3.4% | viability increase [3] -2.49% | viability [4] 101% | inhibition [5] 0.87% | RAM network inhibition [6] 2.56%

CC(c1ccccc1F)n1cc(C(=O)NCCc2ccco2)nn1 (stereo not given)
inactive: growth inhibition [1] -12.9% | growth inhibition [2] -9.79% | viability increase [3] -4.02% | viability [4] 76.3% | inhibition [5] 0.72% | RAM network inhibition [6] 0.46%

Cc1ccc(S(=O)(=O)NC(=O)Nn2c(C)nnc2C)cc1
inactive: growth inhibition [1] -8.7% | growth inhibition [2] -6.25% | viability increase [3] -0.15% | viability [4] 102% | inhibition [5] 0.75% | RAM network inhibition [6] 4.31%

Cc1ccc(N(CC(=O)NC2CC3CCC2C3)S(C)(=O)=O)cc1C (stereo not given)
inactive: growth inhibition [1] -2.18% | growth inhibition [2] -4.39% | viability increase [3] -2.03% | viability [4] 96.8% | inhibition [5] 1.26% | RAM network inhibition [6] 5.17%

COc1ccc(C)cc1NC(=O)CN(c1ccccc1)S(C)(=O)=O
inactive: growth inhibition [1] -7.61% | growth inhibition [2] -4.67% | viability increase [3] -1.58% | viability [4] 96% | inhibition [5] 0.74% | RAM network inhibition [6] 5.82%

O=C(CN1CCCCC1)Nc1ccc(F)c(Cl)c1
inactive: growth inhibition [1] 5.67% | growth inhibition [2] 4.63% | viability increase [3] -2.13% | viability [4] 98.4% | inhibition [5] 1.7% | RAM network inhibition [6] -0.11%

Cc1cccc(NC(=O)CS(=O)(=O)c2cn(C)c3ccccc23)c1C
inactive: growth inhibition [1] -8.09% | growth inhibition [2] -5.75% | viability increase [3] -3.27% | viability [4] 96.5% | inhibition [5] 1.46% | RAM network inhibition [6] 3.02%

CCOC(=O)N1CCN(C(=O)CN(c2ccc(Cl)c(C(F)(F)F)c2)S(C)(=O)=O)CC1
inactive: growth inhibition [1] -5.69% | growth inhibition [2] -17.2% | viability increase [3] -4.27% | viability [4] 90.3% | inhibition [5] -0.06% | RAM network inhibition [6] 3.68%

O=C(C1CC1)N1CCc2cc(Br)cc(S(=O)(=O)NCCN3CCOCC3)c21
inactive: growth inhibition [1] -5.94% | growth inhibition [2] -6.43% | viability increase [3] -2.94% | viability [4] 94.7% | inhibition [5] 1.69% | RAM network inhibition [6] 2.57%

CCN(CC)C(=O)C(C)N(C#N)c1nc(NC(C)C)nc(NC(C)C)n1 (stereo not given)
inactive: growth inhibition [1] -9.32% | growth inhibition [2] -0.315% | viability increase [3] -3.7% | viability [4] 101% | inhibition [5] 0.715% | RAM network inhibition [6] 2.25%

COc1cc(OC)cc(C(=O)Nc2cccc(C(C)=O)c2)c1
inactive: growth inhibition [1] -6.17% | growth inhibition [2] -2.38% | viability increase [3] -2.42% | viability [4] 89.9% | inhibition [5] 1.7% | RAM network inhibition [6] 1.49%

CCOC(=O)CNS(=O)(=O)CCN1C(=O)c2ccccc2C1=O
inactive: growth inhibition [1] -8.36% | growth inhibition [2] -4.12% | viability increase [3] 0.26% | viability [4] 94.3% | inhibition [5] 2.52% | RAM network inhibition [6] 0.77%

C=CCn1c(C)cc(C(=O)COc2nncc3ccccc23)c1C
inactive: growth inhibition [1] -10.3% | growth inhibition [2] -15% | viability increase [3] -2.37% | viability [4] 74.2% | inhibition [5] 2.32% | RAM network inhibition [6] 0.87%

O=C(NCc1ccco1)C1CCN(C(=O)Cc2ccccc2)CC1
inactive: growth inhibition [1] -8.46% | growth inhibition [2] 4.75% | viability increase [3] -3.71% | viability [4] 102% | inhibition [5] 1.32% | RAM network inhibition [6] 3.59%

CCCC(C)NC(=O)c1ccc(F)cc1 (stereo not given)
inactive: growth inhibition [1] -11.8% | growth inhibition [2] -7.83% | viability increase [3] -1.81% | viability [4] 99.9% | inhibition [5] 0.66% | RAM network inhibition [6] 1.8%

Cn1cnnc1SCC(=O)c1ccco1
inactive: growth inhibition [1] -5.92% | growth inhibition [2] -3.4% | viability increase [3] -1.08% | viability [4] 106% | inhibition [5] 0.79% | RAM network inhibition [6] 3.27%

COc1ccc(OC)c2c(C)cc(N3CCCN(C)CC3)nc12
inactive: growth inhibition [1] 3.26% | growth inhibition [2] -3.9% | viability increase [3] -4.81% | viability [4] 85.9% | inhibition [5] 0.015% | RAM network inhibition [6] 0%

CCCOc1ccc(/C(O)=C2/C(=O)C(=O)N(CCN(C)C)C2c2ccco2)cc1 (stereo not given)
inactive: growth inhibition [1] -0.855% | growth inhibition [2] 13.9% | viability increase [3] -4.27% | viability [4] 99.6% | inhibition [5] -0.28% | RAM network inhibition [6] -1.54%

Cc1cc(C(=O)N2CCN(c3ccccn3)CC2)c(C)o1
inactive: growth inhibition [1] 9.65% | growth inhibition [2] -7.73% | viability increase [3] -5.92% | viability [4] 96.3% | inhibition [5] 0.945% | RAM network inhibition [6] 4.2%
